# Measurements gathered from unrelated publications.
# Lines come from different studies, so protocols differ.
# Action: inhibitor
# VCP: Transitional endoplasmic reticulum ATPase (VCP, Homo sapiens, UniProt P55072)
# HDAC4: Histone deacetylase 4 (HDAC4, Homo sapiens, UniProt P56524)
# SLCO1B3: Solute carrier organic anion transporter family member 1B3 (SLCO1B3, Homo sapiens, UniProt Q9NPD5)
# BLK: Tyrosine-protein kinase Blk (BLK, Homo sapiens, UniProt P51451)
# P4HB: Protein disulfide-isomerase (P4HB, Homo sapiens, UniProt P07237)
SMILES,target,observed,technique,time,setting,IC50 [µM]
N=C(N)c1ccc(OCCCCCOc2ccc(C(=N)N)cc2)cc1,"Coagulation factor XIII A chain (F13A1, Homo sapiens, UniProt P00488)",enzyme activity,fluorescence,,,> 50
CONC(=O)c1c(C)n(-c2nc3c(c(NCc4ccccc4)n2)CCCN3)c2ccccc12,VCP,enzyme activity,ADP detection,,,1.64
O=C(NO)c1ccc(Cn2cnc3c(Nc4ccc(Cl)cc4)ncnc32)cc1,HDAC4,enzyme activity,,,,3.11
CC(=O)O[C@H]1C(=O)[C@@]2(C)[C@H]([C@H](OC(=O)c3ccccc3)[C@]3(O)C[C@H](OC(=O)[C@H](O)[C@@H](NC(=O)c4ccccc4)c4ccccc4)C(C)=C1C3(C)C)[C@]1(OC(C)=O)CO[C@@H]1C[C@@H]2O,SLCO1B3,transporter uptake,radiometric,2 min,,12.8
CC#CC(=O)N1CCC[C@H]1c1nc(-c2ccc(C(=O)Nc3ccccn3)cc2)c2c(N)nccn12,BLK,enzyme activity,,,,4.22
CN(Cc1cnc2nc(N)nc(N)c2n1)c1ccc(C(=O)N[C@@H](CCC(=O)O)C(=O)O)cc1,"Solute carrier organic anion transporter family member 1B3 (SLCO1B3, Homo sapiens, UniProt Q9NPD5, M233I)",transporter uptake,radiometric,2 min,,> 100
O=C(OC[C@H]1O[C@@H](OC(=O)c2cc(O)c(O)c(O)c2)[C@H](OC(=O)c2cc(O)c(O)c(O)c2)[C@@H](OC(=O)c2cc(O)c(O)c(O)c2)[C@@H]1OC(=O)c1cc(O)c(O)c(O)c1)c1cc(O)c(O)c(O)c1,P4HB,enzyme activity,fluorescence,,,2.9
Cc1cc2c(C(N)=O)nccc2n1-c1nc2c(c(NCc3ccccc3)n1)CCCN2,VCP,enzyme activity,ADP detection,,,0.121
O=c1c(O)cc([C@H]2Oc3cc(O)cc(O)c3C[C@H]2O)cc2c([C@H]3Oc4cc(O)cc(O)c4C[C@H]3O)cc(O)c(O)c12,P4HB,enzyme activity,fluorescence,,,> 500
COc1cccc2c1C(=O)c1c(O)c3c(c(O)c1C2=O)C[C@@](O)(C(=O)CO)C[C@@H]3O[C@H]1C[C@H](N)[C@H](O)[C@H](C)O1,SLCO1B3,transporter uptake,radiometric,2 min,,7.7
Cc1cc2c(C(N)=O)cccc2n1-c1nc(NCc2ccccc2)c2c(n1)NC(C)CC2 (stereo not shown),VCP,enzyme activity,ADP detection,,,0.039
COc1ccc(N(Cc2csc(-c3ccc(Br)cc3)n2)C(=O)CCCCCC(=O)NO)cc1,HDAC4,enzyme activity,,,,> 10
O=C(O[C@@H]1Cc2c(O)cc(O)cc2O[C@@H]1c1cc(O)c(O)c(O)c1)c1cc(O)c(O)c(O)c1,P4HB,enzyme activity,fluorescence,,,243
CC(C)n1c(/C=C/C(O)CC(O)CC(=O)O)c(-c2ccc(F)cc2)c2ccccc21 (stereo not shown),"Solute carrier organic anion transporter family member 1B3 (SLCO1B3, Homo sapiens, UniProt Q9NPD5, S112A)",transporter uptake,radiometric,2 min,,3.08
Cc1cc2c(C(N)=O)cncc2n1-c1nc2c(c(NCc3ccccc3)n1)CCCN2,VCP,enzyme activity,ADP detection,,,0.082
NC/C(=C\F)COc1cccc(Cn2c(=S)[nH]c(=O)c3[nH]cnc32)c1,"Lactoperoxidase (LPO, Bos taurus, UniProt P80025)",enzyme activity,,,,7.5
Cc1cc2c(C(=O)O)cccc2n1-c1nc2c(c(NCc3ccccc3)n1)CCCN2,VCP,enzyme activity,ADP detection,,,0.032
C[C@H]1CN(C2COC2)CCN1c1ccc(Nc2cc(-c3ccnc(N4CCn5c(cc6c5CC(C)(C)C6)C4=O)c3CO)cn(C)c2=O)nc1,BLK,enzyme activity,,,,> 5
CCc1oc2cc(F)ccc2c1C(=O)c1cc(Br)c(O)c(Br)c1,"Solute carrier family 2, facilitated glucose transporter member 9 (SLC2A9, Homo sapiens, UniProt Q9NRM0)",transporter uptake,,,oocytes,30.4
